Data from ChEMBL document CHEMBL1138673, “Bulky nonproteinogenic amino acids permit the design of very small and effective cationic antibacterial peptides” (2004).
Values after ≈ are worked out from the molar mass of the structure shown. Square brackets hold non-standard residues; d marks the D form. Peptide text beside a SMILES is read from it. * marks the point of attachment. Phe(4-tBu) = CC(C)(C)c1ccc(C[C@H](N)C(=O)O)cc1; Bip = N[C@@H](Cc1ccc(-c2ccccc2)cc1)C(=O)O; tBuAla = CC(C)(C)C[C@H](N)C(=O)O; Cha = N[C@@H](CC1CCCCC1)C(=O)O; Tle = CC(C)(C)[C@H](N)C(=O)O; NHBn = c1ccc(CN*)cc1; OBn = c1ccc(CO*)cc1

Key:
Staphylococcus aureus = assay: Minimum inhibitory concentration against Staphylococcus aureus; format: functional
Procedure, shortened: (§1)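 E. coli ATCC 25922 or S. aureus ATCC 25923 grown to exponential phase in 2% Bacto Peptone water. Standard broth microdilution, inoculum 2 × 10^6 cfu/mL, in 1% Bacto Peptone water, overnight incubation at 37 °C. MIC read after incubation. Each peptide run in parallel from at least three independent dilutions, with gentamicin as internal standard.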

Escherichia coli = assay: Minimum inhibitory concentration against Escherichia coli; format: functional; procedure, shortened: as §1

| Structure (SMILES) | MIC (Staphylococcus aureus) [µg/mL] | MIC (Escherichia coli) [µg/mL] |
| --- | --- | --- |
| CC(C)(C)c1ccc(C[C@H](N)C(=O)N[C@@H](CCCN=C(N)N)C(=O)OCc2ccccc2)cc1 (H-[Phe(4-tBu)]-Arg-OBn) | 25 (≈ 53.5 µM) | 200 (≈ 428 µM) |
| COC(=O)[C@H](CCCN=C(N)N)NC(=O)[C@@H](N)Cc1ccc(-c2ccccc2)cc1 (H-[Bip]-Arg-OMe) | 150 (≈ 365 µM) | > 300 |
| CC(C)(C)[C@H](N)C(=O)N[C@@H](CCCN=C(N)N)C(=O)OCc1ccccc1 (H-[Tle]-Arg-OBn) | > 300 | > 300 |
| NCCCC[C@H](N)C(=O)N[C@@H](Cc1c[nH]c2ccccc12)C(=O)OCc1ccccc1 (H-Lys-Trp-OBn) | 75 (≈ 178 µM) | > 200 |
| COC(=O)[C@H](CCCN=C(N)N)NC(=O)[C@@H](N)Cc1ccc(C(C)(C)C)cc1 (H-[Phe(4-tBu)]-Arg-OMe) | > 300 | > 300 |
| NC(N)=NCCC[C@H](NC(=O)[C@@H](N)CC1CCCCC1)C(=O)OCc1ccccc1 (H-[Cha]-Arg-OBn) | 100 (≈ 239 µM) | > 300 |
| NCCCC[C@H](N)C(=O)N[C@H](Cc1c[nH]c2ccccc12)C(=O)OCc1ccccc1 (H-Lys-[dW]-OBn) | 50 (≈ 118 µM) | > 200 |
| NC(N)=NCCC[C@H](NC(=O)[C@@H](N)Cc1c2ccccc2cc2ccccc12)C(=O)NCc1ccccc1 | 20 (≈ 39.2 µM) | 150 (≈ 294 µM) |
| CC(C)(C)c1cc(C(C)(C)C)c2[nH]c(C(C)(C)C)c(C[C@H](N)C(=O)N[C@@H](CCCNC(=N)N)C(N)=O)c2c1 | 15 (≈ 28.4 µM) | > 150 |
| CC(C)(C)C[C@H](N)C(=O)N[C@@H](CCCN=C(N)N)C(=O)OCc1ccccc1 (H-[tBuAla]-Arg-OBn) | > 300 | > 300 |
| NC(N)=NCCC[C@H](NC(=O)[C@@H](N)Cc1c[nH]c2ccccc12)C(=O)NCc1ccccc1 (H-Trp-Arg-NHBn) | 100 (≈ 222 µM) | > 300 |
| NCCCC[C@H](N)CN[C@@H](Cc1c[nH]c2ccccc12)C(=O)OCc1ccccc1 | 150 (≈ 367 µM) | > 300 |
| C[C@H](N)C(=O)N[C@@H](CCCN=C(N)N)C(=O)OCc1ccc(-c2ccccc2)cc1 | 100 (≈ 243 µM) | 300 (≈ 729 µM) |

The remaining compounds from weak to strong by MIC (Staphylococcus aureus), led by results:

| MIC (Staphylococcus aureus) [µg/mL] | MIC (Escherichia coli) [µg/mL] | Structure (SMILES) |
| --- | --- | --- |
| 15 (≈ 30.8 µM) | > 50 | NC(N)=NCCC[C@H](NC(=O)[C@@H](N)Cc1ccc(-c2ccccc2)cc1)C(=O)NCc1ccccc1 (H-[Bip]-Arg-NHBn) |
| 12.5 (≈ 25.6 µM) | 100 (≈ 205 µM) | NC(N)=NCCC[C@H](NC(=O)[C@@H](N)Cc1ccccc1)C(=O)OCc1ccc(-c2ccccc2)cc1 |
| 7.5 (≈ 13.2 µM) | 50 (≈ 87.7 µM) | CC(C)NC(=O)[C@H](CCCN=C(N)N)NC(=O)[C@@H](N)Cc1c(C(C)(C)C)[nH]c2c(C(C)(C)C)cc(C(C)(C)C)cc12 |
| 5 (≈ 10.3 µM) | 150 (≈ 308 µM) | NC(N)=NCCC[C@H](NC(=O)[C@@H](N)Cc1ccc(-c2ccccc2)cc1)C(=O)OCc1ccccc1 (H-[Bip]-Arg-OBn) |
| 5 (≈ 8.87 µM) | 50 (≈ 88.7 µM) | NC(N)=NCCC[C@H](NC(=O)[C@@H](N)Cc1ccc(-c2ccccc2)cc1)C(=O)OCc1ccc(-c2ccccc2)cc1 |
| 5 (≈ 9.21 µM) | 30 (≈ 55.3 µM) | COC(=O)[C@H](CCCNC(=N)N)NC(=O)[C@@H](N)Cc1c(C(C)(C)C)[nH]c2c(C(C)(C)C)cc(C(C)(C)C)cc12 |
| 2.5 (≈ 4.05 µM) | 10 (≈ 16.2 µM) | CC(C)(C)c1cc(C(C)(C)C)c2[nH]c(C(C)(C)C)c(C[C@H](N)C(=O)N[C@@H](CCCNC(=N)N)C(=O)NCc3ccccc3)c2c1 |
